This is an account of results in publication PMC10549236 (RSC Chemical Biology, 2023).

The structures appear in SMILES notation.

One experiment deals with P. aeruginosa QS system. Particulars: cited from earlier work.
The subject of the next experiment is P. aeruginosa PAO1. As to the kind of experiment: Mouse wound infection model. The class given is in vivo. The note with it: 2 mg kg^−1 topical twice daily, 48 h post-infection. The gist of the method: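 Female BALB/c mice (6–8 weeks, 18–22 g, n = 5 per group) had hair removed and a ~2 mm × 2 mm excisional flank wound made. The wound received ~5 × 10^8 CFU of PBS-washed static overnight PAO1 in 10 μL. Test compound at 2 mg kg−1 in cream was applied topically twice daily; vehicle cream served as control. At 48 h post-infection lesions were excised, homogenised and serially diluted for CFU.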

For the next experiment, the system named is P. aeruginosa. Briefly: Bacterial viability assay. The class given is cell-based, Pseudomonas aeruginosa. Put shortly: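 Broth dilution in 96-well plates. Test compound at 0.5–6 μg mL−1 in 0.5 μg mL−1 steps was mixed 1:1 by volume with log-phase P. aeruginosa at 10^6 CFU mL−1 and incubated at 37 °C for 22–24 h. Growth was read as OD600, with wells in duplicate.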

For another experiment, the system named is P. aeruginosa biofilm. As to the kind of experiment: Biofilm inhibition assay. The format is cell-based, Pseudomonas aeruginosa. Particulars: 0.08 μM, 48 h, static, versus negative control.
In experiment [1] the test system is P. aeruginosa established biofilms. As to the kind of experiment: Biofilm eradication assay. The class given is cell-based, Pseudomonas aeruginosa. Particulars: 40 μM, third day, 48 h-old biofilm, control = 100%. Put shortly: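 P. aeruginosa was grown in M9 in 6-well plates at 37 °C for 48 h to form mature biofilm. Test compound was then added at 10, 20 or 40 μM and culture continued 2 or 3 days. Wells were PBS-washed ×3, dried, stained with 0.1% crystal violet for 15 min, rinsed, solubilised in 30% acetic acid and read at A595. Untreated was set to 100%; triplicates.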

The test system of a further experiment is pyocyanin. Briefly: Pyocyanin secretion assay. Particulars: 0.08 μM, 20 h. The class given is cell-based, Pseudomonas aeruginosa. Put shortly: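 P. aeruginosa was cultured with 0.08 μM test compound at 37 °C for about 20 h to OD600 2. Pigment was extracted from about 10 mL of supernatant with chloroform, back-extracted into 0.2 M HCl, and pyocyanin read at A520.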

Experiment [2] has as its system hitAB gene knockout P. aeruginosa mutant (ΔhitAB). Briefly: Gallium uptake assay by ICP-MS, ΔhitAB mutant. The class given is cell-based, Pseudomonas aeruginosa. The note with it: 0.16 μM, ICP-MS over time. The gist of the method:
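Wild-type and ΔhitAB P. aeruginosa overnight cultures were diluted to OD600 0.1 with 0.16 μM test compound. 5 mL aliquots were taken hourly up to 5 h. Pellets were washed ×3 in PBS with 1 mM EDTA, digested in 70% nitric acid at 60 °C for 2 h, diluted to 2% HNO3 and analysed for gallium by ICP-MS.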

For the compound `O=c1cc(-c2ccccc2)oc2cc(O)c(O)c(O)c12` [Baicalein], the “Activity against P. aeruginosa QS system” value in the experiment with P. aeruginosa QS system is on record as “antagonists against P. aeruginosa QS system”.
For `O=c1cc(-c2ccccc2)oc2cc(O)cc(O)c12` [Chrysin], the “Activity against P. aeruginosa QS system” value in the experiment with P. aeruginosa QS system is reported as “antagonists against P. aeruginosa QS system”.
For the compound `O=[N+]([O-])[O-].O=[N+]([O-])[O-].O=[N+]([O-])[O-].[Ga+3]` [Ga(NO3)3], in the experiment with P. aeruginosa PAO1, the “Lower number of CFU of P. aeruginosa compared to the control group” value came to 2 log. Besides, in the experiment with P. aeruginosa, the IC50 was determined as 3.11 mg/L. In addition, the “Reduction of biofilm formation” value with P. aeruginosa biofilm is “approximately 50%”. In experiment [1], this compound returned a Biofilms remained of 30%. In addition, in the experiment with pyocyanin, the “Decrease in pyocyanin secretion” value is reported as 47%. For the same compound, the “Gallium uptake rate of ΔhitAB mutant compared to WT” value in experiment [2] is given as “significantly abrogated”.
As for `O=C1C[C@@H](c2ccc(O)cc2)Oc2cc(O)cc(O)c21` [Naringenin], the “Activity against P. aeruginosa QS system” value in the experiment with P. aeruginosa QS system is on record as “antagonists against P. aeruginosa QS system”.
